The values that follow come from ChEMBL document CHEMBL1133671, “Synthesis and SAR of new 5-phenyl-3-ureido-1,5-benzodiazepines as cholecystokinin-B receptor antagonists” (J Med Chem, 2000).

The target of the first test is T1, Cholecystokinin receptor type A (Rattus norvegicus, UniProt P30551).
T1 sequence (P30551 whole entry): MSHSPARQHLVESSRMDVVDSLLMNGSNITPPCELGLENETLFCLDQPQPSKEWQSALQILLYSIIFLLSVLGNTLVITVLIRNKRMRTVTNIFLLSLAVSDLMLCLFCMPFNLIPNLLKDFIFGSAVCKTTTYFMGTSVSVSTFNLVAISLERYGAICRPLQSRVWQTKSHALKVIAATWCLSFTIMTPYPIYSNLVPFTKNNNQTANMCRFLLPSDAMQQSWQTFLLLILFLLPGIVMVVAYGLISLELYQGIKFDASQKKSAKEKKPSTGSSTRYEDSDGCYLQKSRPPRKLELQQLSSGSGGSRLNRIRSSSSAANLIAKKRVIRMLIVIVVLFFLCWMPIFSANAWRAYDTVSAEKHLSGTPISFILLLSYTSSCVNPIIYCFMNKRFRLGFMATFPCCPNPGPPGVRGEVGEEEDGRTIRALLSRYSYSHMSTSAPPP
The test can be described thus: In vitro inhibition of binding of [3H]pCCK-8 against Cholecystokinin type A receptor of rat pancreatic membranes. The class given is cell membranes, Membrane. In a few lines:
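Radioligand displacement of [3H]CCK-8S from membranes: rat pancreas for the CCK-A receptor and guinea-pig cerebral cortex for the CCK-B receptor, using slightly modified published methods. Values are means of n experiments.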
`O=C(Nc1ccccc1)NC1C(=O)N(CCc2ccccc2)c2ccccc2N(c2ccccc2)C1=O` (racemic): the Ki (usually the equilibrium dissociation constant of an inhibitor or competing ligand from its target) is 269 nM. Still for that read-out and setting: for `O=C(Nc1cccc(Cl)c1)NC1C(=O)N(c2ccccc2)c2ccccc2N(C2CC3CCC2C3)C1=O` (stereo not given) the value was 47.9 nM; for `O=C(Nc1cccc(Br)c1)NC1C(=O)N(CC23C[C@H]4C[C@@H](C2)C[C@@H](C3)C4)c2ccccc2N(c2ccccc2)C1=O` (mixture of isomers), 191 nM. Still for that read-out and setting: under `O=C(Nc1cccc(C(=O)O)c1)NC1C(=O)N(CC23C[C@H]4C[C@@H](C2)C[C@@H](C3)C4)c2ccccc2N(c2ccccc2)C1=O` (mixture of isomers) stands 631 nM; under `CC(C)CC(C)N1C(=O)C(NC(=O)Nc2ccccc2)C(=O)N(c2ccccc2)c2ccccc21` (racemic), 115 nM.

For `CSc1cccc(NC(=O)NC2C(=O)N(CCC(C)C)c3ccccc3N(c3ccccc3F)C2=O)c1` (racemic), the Ki was 36.3 nM. In turn, `CN(C)c1ccc(NC(=O)NC2C(=O)N(CCC3CCCC3)c3ccccc3N(c3ccccc3F)C2=O)cc1` (racemic) showed a Ki of 661 nM. The molecule `CN(C)c1cccc(NC(=O)NC2C(=O)N(CCC(C)(C)C)c3ccccc3N(c3ccccc3F)C2=O)c1` (racemic) had a Ki of 19.5 nM. Molecule `CC(C)Cn1nnc(-c2cccc(NC(=O)NC3C(=O)N(CCC(C)(C)C)c4ccccc4N(c4ccccc4)C3=O)c2)n1` (racemic) gave an inhibition constant (Ki) of 49 nM. As to `O=C(Nc1ccccc1)NC1C(=O)N(CC23C[C@H]4C[C@@H](C2)C[C@@H](C3)C4)c2ccccc2N(c2ccccc2)C1=O` (single isomer, unassigned; (-)), the affinity corresponds to a Ki of 479 nM. The molecule `CC(C)(C)CCN1C(=O)C(NC(=O)Nc2cccc(OC(F)(F)F)c2)C(=O)N(c2ccccc2)c2ccccc21` (racemic) gave a Ki of 112 nM. As to `CC(=O)Nc1cccc(NC(=O)NC2C(=O)N(CC34C[C@H]5C[C@@H](C3)C[C@@H](C4)C5)c3ccccc3N(c3ccccc3)C2=O)c1` (stereo not given in full), the Ki is 1510 nM. With `CC(C)(C)CCN1C(=O)C(NC(=O)Nc2ccccc2)C(=O)N(c2ccccc2)c2ccccc21` (racemic), the Ki was 112 nM. `O=C(Nc1cccc(C2N=NN=N2)c1)NC1C(=O)N(CCC2CCCC2)c2ccccc2N(c2ccccc2F)C1=O` (racemic): the affinity corresponds to a Ki of 120 nM. For `O=C(Nc1ccccc1)NC1C(=O)N(CCC23C[C@H]4C[C@@H](C2)C[C@@H](C3)C4)c2ccccc2N(c2ccccc2)C1=O` (mixture of isomers), the Ki is 219 nM.

The molecule `CSc1cccc(NC(=O)NC2C(=O)N(CCC34C[C@H]5C[C@@H](C3)C[C@@H](C4)C5)c3ccccc3N(c3ccccc3)C2=O)c1` (stereo not given in full) showed an inhibitory constant (Ki) of 251 nM. The Ki values of the last two molecules are within 1.5-fold of each other.

`CC(C)(C)CCN1C(=O)C(NC(=O)Nc2ccccc2)C(=O)N(c2ccccc2F)c2ccccc21` (racemic) gave an inhibitory constant (Ki) of 70.8 nM. This Ki is about 3.5-fold lower than that of the molecule before. Still for that read-out and setting: for `O=C(Nc1cccc(CO)c1)NC1C(=O)N(CC23C[C@H]4C[C@@H](C2)C[C@@H](C3)C4)c2ccccc2N(c2ccccc2)C1=O` (single isomer, unassigned; (+)) the value was 2140 nM; for `O=C(Nc1ccccc1)NC1C(=O)N(CCC2CCCC2)c2ccccc2N(c2ccccc2F)C1=O` (racemic), 100 nM. Molecule `CN(C)c1cccc(NC(=O)NC2C(=O)N(CCC3CCCC3)c3ccccc3N(c3ccccc3F)C2=O)c1` (racemic) showed an inhibitory constant (Ki) of 47.9 nM.

For the molecule `CCCCN1C(=O)C(NC(=O)Nc2ccccc2)C(=O)N(c2ccccc2)c2ccccc21` (racemic), the affinity corresponds to a Ki of 550 nM. Against the preceding molecule, the Ki is about 11-fold higher.

`Nc1cccc(NC(=O)NC2C(=O)N(CC34C[C@H]5C[C@@H](C3)C[C@@H](C4)C5)c3ccccc3N(c3ccccc3)C2=O)c1` (single isomer, unassigned; (+)) gave an inhibition constant Ki of 4070 nM.

The molecule `CC(O)C(O)Nc1cccc(NC(=O)NC2C(=O)N(CC34C[C@H]5C[C@@H](C3)C[C@@H](C4)C5)c3ccccc3N(c3ccccc3)C2=O)c1` (mixture of isomers) [listing 1 of 2 here] showed a Ki of 631 nM. `O=C(Nc1cccc(O)c1)NC1C(=O)N(CC23C[C@H]4C[C@@H](C2)C[C@@H](C3)C4)c2ccccc2N(c2ccccc2)C1=O` (single isomer, unassigned; (+)) had an inhibition constant Ki of 1580 nM.

In turn, `CC(C)CCN1C(=O)C(NC(=O)Nc2cccc(N(C)C)c2)C(=O)N(c2ccccc2F)c2ccccc21` (single isomer, unassigned; (-)) [listing 1 of 2 here] gave a Ki of 72.4 nM. Molecule `O=C(Nc1ccc(Br)cc1)NC1C(=O)N(CC23C[C@H]4C[C@@H](C2)C[C@@H](C3)C4)c2ccccc2N(c2ccccc2)C1=O` (stereo not given in full) showed a Ki of 3470 nM. Molecule `O=C(Nc1cccc(C2N=NN=N2)c1)NC1C(=O)N(c2ccccc2)c2ccccc2N(C2[C@H]3C[C@@H]4C[C@@H](C[C@H]2C4)C3)C1=O` (stereo not given in full) showed a Ki of 97.7 nM. Same read-out and setting: under `O=C(Nc1cccc(C(=O)OCCN2CCOCC2)c1)NC1C(=O)N(CC23C[C@H]4C[C@@H](C2)C[C@@H](C3)C4)c2ccccc2N(c2ccccc2)C1=O` (single isomer, unassigned; (+)) stands 339 nM; under `CC(C)CCN1C(=O)C(NC(=O)Nc2cccc(N(C)C)c2)C(=O)N(c2ccccc2F)c2ccccc21` (racemic) [listing 1 of 2 here], 126 nM; under `CC(C)CCN1C(=O)C(NC(=O)Nc2cccc(N(C)C)c2)C(=O)N(c2ccccc2F)c2ccccc21` (single isomer, unassigned; (+)) [listing 1 of 2 here], 200 nM. The same measure, in the same setting: for `CC(O)C(O)Nc1cccc(NC(=O)NC2C(=O)N(CC34C[C@H]5C[C@@H](C3)C[C@@H](C4)C5)c3ccccc3N(c3ccccc3)C2=O)c1` (single isomer, unassigned; (+)) [listing 1 of 2 here] the value was 7410 nM.

The species named for another test is Cavia porcellus. The test can be described thus: Selectivity factor between CCK-B and CCK-A receptors.
For the molecule `O=C(Nc1ccccc1)NC1C(=O)N(CCc2ccccc2)c2ccccc2N(c2ccccc2)C1=O` (racemic), the Ratio is 32.

As to `O=C(Nc1cccc(Cl)c1)NC1C(=O)N(c2ccccc2)c2ccccc2N(C2CC3CCC2C3)C1=O` (stereo not given), the Ratio is 28. For the molecule `O=C(Nc1cccc(C(=O)O)c1)NC1C(=O)N(CC23C[C@H]4C[C@@H](C2)C[C@@H](C3)C4)c2ccccc2N(c2ccccc2)C1=O` (mixture of isomers), the Ratio stood at 646.

Take `CC(C)CC(C)N1C(=O)C(NC(=O)Nc2ccccc2)C(=O)N(c2ccccc2)c2ccccc21` (racemic): the Ratio is 55. For `CSc1cccc(NC(=O)NC2C(=O)N(CCC(C)C)c3ccccc3N(c3ccccc3F)C2=O)c1` (racemic), the Ratio turned out to be 110. Still for that read-out and setting: under `CN(C)c1ccc(NC(=O)NC2C(=O)N(CCC3CCCC3)c3ccccc3N(c3ccccc3F)C2=O)cc1` (racemic) stands 141.

Turning to `CN(C)c1cccc(NC(=O)NC2C(=O)N(CCC(C)(C)C)c3ccccc3N(c3ccccc3F)C2=O)c1` (racemic), the Ratio was 32. As to `CC(C)Cn1nnc(-c2cccc(NC(=O)NC3C(=O)N(CCC(C)(C)C)c4ccccc4N(c4ccccc4)C3=O)c2)n1` (racemic), the Ratio is 20. On to `CC(C)(C)CCN1C(=O)C(NC(=O)Nc2cccc(OC(F)(F)F)c2)C(=O)N(c2ccccc2)c2ccccc21` (racemic), for which the Ratio turned out to be 38. Still for that read-out and setting: under `CC(=O)Nc1cccc(NC(=O)NC2C(=O)N(CC34C[C@H]5C[C@@H](C3)C[C@@H](C4)C5)c3ccccc3N(c3ccccc3)C2=O)c1` (stereo not given in full) stands 591; under `CC(C)(C)CCN1C(=O)C(NC(=O)Nc2ccccc2)C(=O)N(c2ccccc2)c2ccccc21` (racemic), 166; under `O=C(Nc1cccc(C2N=NN=N2)c1)NC1C(=O)N(CCC2CCCC2)c2ccccc2N(c2ccccc2F)C1=O` (racemic), 468. Still for that read-out and setting: under `O=C(Nc1ccccc1)NC1C(=O)N(CCC23C[C@H]4C[C@@H](C2)C[C@@H](C3)C4)c2ccccc2N(c2ccccc2)C1=O` (mixture of isomers) stands 6; under `CC(C)CCN1C(=O)C(NC(=O)Nc2cccc(N(C)C)c2)C(=O)N(c2ccccc2F)c2ccccc21` (single isomer, unassigned; (+)) [listing 2 of 2 here], 933; under `CSc1cccc(NC(=O)NC2C(=O)N(CCC34C[C@H]5C[C@@H](C3)C[C@@H](C4)C5)c3ccccc3N(c3ccccc3)C2=O)c1` (stereo not given in full), 4. On to `CC(C)(C)CCN1C(=O)C(NC(=O)Nc2ccccc2)C(=O)N(c2ccccc2F)c2ccccc21` (racemic), for which the Ratio stood at 74. With `O=C(Nc1cccc(CO)c1)NC1C(=O)N(CC23C[C@H]4C[C@@H](C2)C[C@@H](C3)C4)c2ccccc2N(c2ccccc2)C1=O` (single isomer, unassigned; (+)), the Ratio was 12000. Still for that read-out and setting: under `O=C(Nc1ccccc1)NC1C(=O)N(CCC2CCCC2)c2ccccc2N(c2ccccc2F)C1=O` (racemic) stands 138; under `CN(C)c1cccc(NC(=O)NC2C(=O)N(CCC3CCCC3)c3ccccc3N(c3ccccc3F)C2=O)c1` (racemic), 71.

On to `CCCCN1C(=O)C(NC(=O)Nc2ccccc2)C(=O)N(c2ccccc2)c2ccccc21` (racemic), for which the Ratio came to 89. Regarding `Nc1cccc(NC(=O)NC2C(=O)N(CC34C[C@H]5C[C@@H](C3)C[C@@H](C4)C5)c3ccccc3N(c3ccccc3)C2=O)c1` (single isomer, unassigned; (+)), the Ratio is 13800. Still for that read-out and setting: under `O=C(Nc1cccc(O)c1)NC1C(=O)N(CC23C[C@H]4C[C@@H](C2)C[C@@H](C3)C4)c2ccccc2N(c2ccccc2)C1=O` (single isomer, unassigned; (+)) stands 550; under `O=C(Nc1ccc(Br)cc1)NC1C(=O)N(CC23C[C@H]4C[C@@H](C2)C[C@@H](C3)C4)c2ccccc2N(c2ccccc2)C1=O` (stereo not given in full), 2460.

In the case of `O=C(Nc1cccc(C2N=NN=N2)c1)NC1C(=O)N(c2ccccc2)c2ccccc2N(C2[C@H]3C[C@@H]4C[C@@H](C[C@H]2C4)C3)C1=O` (stereo not given in full), the Ratio was determined as 47. As to `O=C(Nc1cccc(C(=O)OCCN2CCOCC2)c1)NC1C(=O)N(CC23C[C@H]4C[C@@H](C2)C[C@@H](C3)C4)c2ccccc2N(c2ccccc2)C1=O` (single isomer, unassigned; (+)), the Ratio worked out at 603. Turning to `CC(O)C(O)Nc1cccc(NC(=O)NC2C(=O)N(CC34C[C@H]5C[C@@H](C3)C[C@@H](C4)C5)c3ccccc3N(c3ccccc3)C2=O)c1` (mixture of isomers) [listing 2 of 2 here], the Ratio was determined as 575. As to `CC(C)CCN1C(=O)C(NC(=O)Nc2cccc(N(C)C)c2)C(=O)N(c2ccccc2F)c2ccccc21` (single isomer, unassigned; (-)) [listing 2 of 2 here], the Ratio was found to be 39. On the same count and under the same terms, under `CC(C)CCN1C(=O)C(NC(=O)Nc2cccc(N(C)C)c2)C(=O)N(c2ccccc2F)c2ccccc21` (racemic) [listing 2 of 2 here] stands 501; under `CC(O)C(O)Nc1cccc(NC(=O)NC2C(=O)N(CC34C[C@H]5C[C@@H](C3)C[C@@H](C4)C5)c3ccccc3N(c3ccccc3)C2=O)c1` (single isomer, unassigned; (+)) [listing 2 of 2 here], 11000.
